According to ChEMBL document CHEMBL4689842, “EUbOPEN Chemogenomics Library wave 1” (2021):

System: Fibroblast
Assay: Multiplex assay against human fibroblast
Type: toxicity, cell-based
Outline: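 With compound added, live cells were imaged on a CQ1 microscope at 37°C and 5% CO2; staining with Hoechst33342, BioTracker Green Microtubule Cytoskeleton Dye, MitoTracker Red and Annexin V Alexa Fluor 680 had been done at seeding. The CellPathfinder machine-learning gating scheme split cells into Hoechst high-intensity objects or normal cells, normal cells into healthy, pyknosed or fragmented nuclei, and pyknosed cells into mitotic or apoptotic. The tubulin, mitochondrial-mass and membrane-permeability phenotypes are per cents of healthy-nucleus cells.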

[1] = 12 h, 1 µM, compound concentration 1 uM, replicate 1
[2] = 12 h, 1 µM, compound concentration 1 uM, replicate 2
[3] = 12 h, 10 µM, compound concentration 10 uM, replicate 1
[4] = 12 h, 10 µM, compound concentration 10 uM, replicate 2
[5] = 24 h, 1 µM, compound concentration 1 uM, replicate 1
[6] = 24 h, 1 µM, compound concentration 1 uM, replicate 2
[7] = 24 h, 10 µM, compound concentration 10 uM, replicate 1
[8] = 24 h, 10 µM, compound concentration 10 uM, replicate 2

CCOc1cc2ncc(C#N)c(Nc3ccc(OCc4cccc(F)c4)c(Cl)c3)c2cc1NC(=O)/C=C/CN(C)C [HKI-357]
Population Apoptotic (%) [1]: 72%
Population Fragmented Nuclei (%) [1]: 21%
Population Healthy Nuclei (%) [1]: 60%
Population Hoechst High Intensity Objects (%) [1]: 14%
Population Membrane Permeable-Phenotype (%) [1]: 7%
Population Mitochondria Different-Phenotype (%) [1]: 7%
Population Mitotic Cells (%) [1]: 27%
Population Normal (%) [1]: 85%
Population Pyknosed Nuclei (%) [1]: 18%
Population Tubulin-Different-Phenotype (%) [1]: 11%
Total Cell Count [1]: 223
Population Apoptotic (%) [2]: 33%
Population Fragmented Nuclei (%) [2]: 60%
Population Healthy Nuclei (%) [2]: 31%
Population Hoechst High Intensity Objects (%) [2]: 34%
Population Membrane Permeable-Phenotype (%) [2]: 4%
Population Mitochondria Different-Phenotype (%) [2]: 9%
Population Mitotic Cells (%) [2]: 66%
Population Normal (%) [2]: 65%
Population Pyknosed Nuclei (%) [2]: 8%
Population Tubulin-Different-Phenotype (%) [2]: 13%
Total Cell Count [2]: 107
Population Apoptotic (%) [3]: 76%
Population Fragmented Nuclei (%) [3]: 42%
Population Healthy Nuclei (%) [3]: 37%
Population Hoechst High Intensity Objects (%) [3]: 13%
Population Membrane Permeable-Phenotype (%) [3]: 15%
Population Mitochondria Different-Phenotype (%) [3]: 12%
Population Mitotic Cells (%) [3]: 23%
Population Normal (%) [3]: 86%
Population Pyknosed Nuclei (%) [3]: 20%
Population Tubulin-Different-Phenotype (%) [3]: 46%
Total Cell Count [3]: 368
Population Apoptotic (%) [4]: 37%
Population Fragmented Nuclei (%) [4]: 61%
Population Healthy Nuclei (%) [4]: 20%
Population Hoechst High Intensity Objects (%) [4]: 46%
Population Mitochondria Different-Phenotype (%) [4]: 26%
Population Mitotic Cells (%) [4]: 62%
Population Normal (%) [4]: 53%
Population Pyknosed Nuclei (%) [4]: 17%
Population Tubulin-Different-Phenotype (%) [4]: 78%
Total Cell Count [4]: 170
Population Apoptotic (%) [5]: 57%
Population Fragmented Nuclei (%) [5]: 23%
Population Healthy Nuclei (%) [5]: 57%
Population Hoechst High Intensity Objects (%) [5]: 15%
Population Membrane Permeable-Phenotype (%) [5]: 6%
Population Mitochondria Different-Phenotype (%) [5]: 3%
Population Mitotic Cells (%) [5]: 42%
Population Normal (%) [5]: 84%
Population Pyknosed Nuclei (%) [5]: 18%
Population Tubulin-Different-Phenotype (%) [5]: 5%
Total Cell Count [5]: 238
Population Apoptotic (%) [6]: 60%
Population Fragmented Nuclei (%) [6]: 59%
Population Healthy Nuclei (%) [6]: 33%
Population Hoechst High Intensity Objects (%) [6]: 31%
Population Membrane Permeable-Phenotype (%) [6]: 13%
Population Mitochondria Different-Phenotype (%) [6]: 4%
Population Mitotic Cells (%) [6]: 40%
Population Normal (%) [6]: 68%
Population Pyknosed Nuclei (%) [6]: 7%
Population Tubulin-Different-Phenotype (%) [6]: 18%
Total Cell Count [6]: 97
Population Apoptotic (%) [7]: 73%
Population Fragmented Nuclei (%) [7]: 44%
Population Healthy Nuclei (%) [7]: 42%
Population Hoechst High Intensity Objects (%) [7]: 19%
Population Membrane Permeable-Phenotype (%) [7]: 5%
Population Mitochondria Different-Phenotype (%) [7]: 7%
Population Mitotic Cells (%) [7]: 26%
Population Normal (%) [7]: 80%
Population Pyknosed Nuclei (%) [7]: 12%
Population Tubulin-Different-Phenotype (%) [7]: 39%
Total Cell Count [7]: 409
Population Apoptotic (%) [8]: 63%
Population Fragmented Nuclei (%) [8]: 69%
Population Healthy Nuclei (%) [8]: 19%
Population Hoechst High Intensity Objects (%) [8]: 45%
Population Membrane Permeable-Phenotype (%) [8]: 4%
Population Mitochondria Different-Phenotype (%) [8]: 23%
Population Mitotic Cells (%) [8]: 36%
Population Normal (%) [8]: 54%
Population Pyknosed Nuclei (%) [8]: 10%
Population Tubulin-Different-Phenotype (%) [8]: 66%
Total Cell Count [8]: 193
